Screening results deposited in PubChem BioAssay by Broad Institute.
E-selectin induc: induces E-selectin expression in human endothelial cells; HUVEC E-selectin immunofluorescence imaging; normalized: neutral wells 0, TNF-alpha wells 100; 0.37% of 260,000 active; activation, % at 7.58 µM; AID 686992; P16581;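 active means mean E-selectin-positive cell signal at least 10% of the positive control, reached in at least 60% of replicates, without over 20% cell loss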
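Assay system: HUVEC, human umbilical vein endothelial cells / Amount: 3,000 HUVEC/well / Controls: TNF-alpha positive control, DMSO neutral control / Compound dosing: single concentration / Medium: EGM-2 over gelatin coat / Evaluation: percent E-selectin-positive cells / Signal: immunofluorescence imaging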
S100A4 inh HTS: S100A4-myosin IIA interaction inhibition. P26447. S100A4/TAMRA-MyoIIA peptide fluorescence polarization. inhibition, % at 10.7 µM. AID 652163. 0.14% of 360,000 active;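 active means mean inhibition of at least 70% across replicates, with every replicate also reaching that level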
Target sequence (P26447 whole entry, looked up): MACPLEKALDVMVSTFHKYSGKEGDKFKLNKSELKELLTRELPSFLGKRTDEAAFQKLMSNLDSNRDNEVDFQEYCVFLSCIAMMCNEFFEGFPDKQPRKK
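Material: S100A4 monomer (human). Medium: Calcium-containing HEPES buffer, pH 7.2. Probe or stimulus: labelled myosin peptide probe, 5 nM. Compound dosing: one concentration per compound. Timing: polarization read 5 min after assay mix addition, stable 5–60 min. Benchmarks: DMSO as neutral control, TFP as positive control.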
AF4-AF9 inh: inhibitors of human MLL-AF4/AF9 interaction; AlphaScreen, biotin-AF4 peptide binding to FLAG-AF9; 0.47% of 350,000 active; inhibition, % at 10 µM;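 active means every replicate reaching a set inhibition limit, whatever the replicate mean, cut at about 25% in these data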;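 further: 0% = plate neutral control median and 100% = total signal loss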
ERAP1 inh: inhibitors of human ERAP1 aminopeptidase; Q9NZ08; recombinant ERAP1, Leu-AMC fluorescence, 60 min; inhibition, % at 10.7 µM; 0.15% of 340,000 active; AID 652197;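 active means mean replicate inhibition of at least 30%, or all replicates individually reaching that 30% level; inactive means mean below 30% and not every replicate reaching it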;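 further: 0% = neutral control wells and 100% = L-leucinethiol positive control wells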
rRNA inh HTS: selective bacterial rRNA inhibition in E. coli; GFP signal change (wild-type ribosome), % (no concentration beside the values); AID 720706; 1.6% of 350,000 active; E. coli WT GFP vs humanized-ribosome RFP mutants, fluorescence, 24 h; hits give low values; DMSO median 0, no signal -100;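 active means significant combined selectivity score with lowered wild-type GFP, culture density cut under 30%, mutant RFP and density less affected; inactive means any of these conditions unmet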
SIRT5 inh: sirtuin-5 (human) deacylase inhibition | Purified SirT5, succinyl-peptide AMC, trypsin-coupled fluorescence | inhibition, % at 15 µM | 1.1% of 330,000 active; in the data active means inhibition above about 15%
Target sequence (Q9NXA8 whole entry, looked up): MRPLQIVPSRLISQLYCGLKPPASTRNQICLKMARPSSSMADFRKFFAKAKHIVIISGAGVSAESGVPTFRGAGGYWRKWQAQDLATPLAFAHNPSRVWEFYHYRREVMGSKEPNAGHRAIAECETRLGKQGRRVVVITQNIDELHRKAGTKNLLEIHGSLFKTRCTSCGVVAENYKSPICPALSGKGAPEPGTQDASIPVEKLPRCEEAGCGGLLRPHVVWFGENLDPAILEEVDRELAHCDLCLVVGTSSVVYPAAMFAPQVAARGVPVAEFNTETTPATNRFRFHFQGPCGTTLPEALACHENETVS
The depositor's hits bear a star. The list is not random: actives were taken first. Their share in the collection is about 3.4%.

How did C[C@H](CO)N1C[C@H](C)[C@@H](CN(C)C(=O)NC2CCCC2)Oc2cc(/C=C/c3ccccc3)ccc2S1(=O)=O do in these assays?
E-selectin induc: -4; S100A4 inh HTS: -6; AF4-AF9 inh: 6; ERAP1 inh: 0; rRNA inh HTS: -6; SIRT5 inh: 0

How did C[C@H](CO)N1C[C@H](C)[C@H](CN(C)S(=O)(=O)c2ccccc2)OCCCC[C@H](C)Oc2ccc(NS(=O)(=O)c3cccs3)cc2C1=O do in these assays?
S100A4 inh HTS: 2; AF4-AF9 inh: 0; ERAP1 inh: 0; rRNA inh HTS: -7; SIRT5 inh: 7

Results for O=C(Nc1cccc(F)c1)N1CC(=O)N2[C@@H](CO)[C@@H](c3ccc(C#CCC4CCCC4)cc3)[C@@H]2C1 ?
E-selectin induc: -1; S100A4 inh HTS: -3; AF4-AF9 inh: -5; ERAP1 inh: 0; rRNA inh HTS: 2; SIRT5 inh: 4

Results for CC[N+](CC)(CC)CCCCOc1ccc2c(c1)C(=O)c1cc(OCCCC[N+](CC)(CC)CC)ccc1-2 ?
S100A4 inh HTS: 2; AF4-AF9 inh: 0; ERAP1 inh: 17; rRNA inh HTS: -54*; SIRT5 inh: 4

What do the screens show for `COc1ccc(C(=O)O)cc1S(=O)(=O)N(CCc1ccccc1)Cc1ccccc1`?
E-selectin induc: 0; S100A4 inh HTS: -8; AF4-AF9 inh: 1; ERAP1 inh: -2; rRNA inh HTS: -36*; SIRT5 inh: 1

What do the screens show for `COc1ccccc1NC(=O)N1CCCCN2[C@H](CO)[C@H](c3ccc(-c4cccc(F)c4)cc3)[C@@H]2C1`?
E-selectin induc: -1; S100A4 inh HTS: 1; AF4-AF9 inh: -4; ERAP1 inh: 0; rRNA inh HTS: -3; SIRT5 inh: 16*

What do the screens show for `COc1ccc(-c2cn(-c3ccccc3)nc2CO)cc1`?
E-selectin induc: 0; S100A4 inh HTS: 3; AF4-AF9 inh: -5; ERAP1 inh: -2; rRNA inh HTS: -4; SIRT5 inh: -2

How did Cc1ccc(S(=O)(=O)CCC(=O)OCc2ccc(Cl)cc2)cc1 do in these assays?
S100A4 inh HTS: -4; AF4-AF9 inh: 2; ERAP1 inh: 3; rRNA inh HTS: -26*; SIRT5 inh: -8

Results for O=C(N[C@H]1CC[C@H](CCNS(=O)(=O)Cc2ccccc2)O[C@H]1CO)c1ccccc1F ?
E-selectin induc: 0; S100A4 inh HTS: 5; AF4-AF9 inh: -9; ERAP1 inh: 0; rRNA inh HTS: 8; SIRT5 inh: 1.7*

How did COc1ccc2c3c(n(C)c2c1)[C@@H](CO)NCC31CN(S(=O)(=O)c2cccc(F)c2)C1 do in these assays?
rRNA inh HTS: -4

Results for COc1ccccc1-c1nn2c(-c3ccco3)nnc2s1 ?
S100A4 inh HTS: -1; AF4-AF9 inh: -29; ERAP1 inh: 1; rRNA inh HTS: -22*; SIRT5 inh: -3

Results for Cc1cc(NC(=O)CSc2ccc3nnc(-c4ccccc4)n3n2)no1 ?
S100A4 inh HTS: 8; AF4-AF9 inh: 2; ERAP1 inh: 1; rRNA inh HTS: 1; SIRT5 inh: -4

What do the screens show for `CCC1CCCCN1C(=O)c1cc(COc2ccc3ncccc3c2)on1` (centres undefined)?
E-selectin induc: -4; S100A4 inh HTS: -12; AF4-AF9 inh: 1; ERAP1 inh: -8; rRNA inh HTS: -30*; SIRT5 inh: -3

Results for C[C@@H]1CN([C@@H](C)CO)C(=O)c2cccc(NC(=O)CCCCCC(=O)Nc3ccccc3N)c2O[C@H]1CN(C)S(=O)(=O)c1cn(C)cn1 ?
E-selectin induc: 105*; S100A4 inh HTS: -5; AF4-AF9 inh: 2; ERAP1 inh: 3; rRNA inh HTS: -1

How did C[C@@H]1CN([C@@H](C)CO)C(=O)c2cccc(NC(=O)CCCCCC(=O)Nc3ccccc3N)c2O[C@@H]1CN(C)Cc1ccc(Cl)c(Cl)c1 do in these assays?
E-selectin induc: -3; S100A4 inh HTS: -19; AF4-AF9 inh: 0; ERAP1 inh: 0; rRNA inh HTS: -7; SIRT5 inh: 4

How did CC(C)NC(=O)N(C)C[C@@H]1Oc2c(cccc2N(C)C)C(=O)N(C)C[C@H]1C do in these assays?
rRNA inh HTS: -1
